Measured values collected from several papers.
Compare with care: the assays were run in different laboratories.
Target: Cyclin-dependent kinase 8 (CDK8, Homo sapiens, UniProt P49336)

| test | setting | quantity | value | SMILES |
| --- | --- | --- | --- | --- |
| cell-free assay | 0.1 µM | remaining signal | 75% | C1=C/COCc2cc(ccc2OCCN2CCCC2)Nc2nccc(n2)-c2cccc(c2)COC/1 |
| binding, competition with immobilised ligand | 1 µM | remaining binding | 76% | Cc1cc(S(=O)(=O)N[C@H]2CC[C@H](CN3CCN(c4ccc(C5CCC(=O)NC5=O)cc4F)CC3)CC2)ccc1Nc1ncc(C(F)(F)F)c(N2CCC[C@](C)(O)C2)n1 (some centres unmarked) |
| enzyme activity, inhibitor | 1 µM | inhibition | 5% | CC#CC(=O)N1CCC[C@H]1c1nc(-c2ccc(C(=O)Nc3ccccn3)cc2)c2c(N)nccn12 |
| binding, competition with immobilised ligand | 1 µM | remaining binding | 80% | C[C@]1(O)CCCN(c2nc(Nc3ccc(S(=O)(=O)N[C@H]4CC[C@H](CN5CCN(c6ccc(C7CCC(=O)NC7=O)cc6F)CC5)CC4)cc3Cl)ncc2C(F)(F)F)C1 (some centres unmarked) |
| binding, competition with immobilised ligand | 1 µM | remaining binding | 100% | C[C@H]1CC[C@H](n2c3cnccc3c3cnc(Nc4ccc5c(n4)CCN(C(=O)CO)C5)nc32)CC1 |
| binding, competition with immobilised ligand | 0.5 µM | remaining binding | 83% | CCCCC(=O)Nc1ccc(-c2ccc3ncn(CCC)c(=O)c3c2)cn1 |
| enzyme activity, inhibitor | 1 µM | inhibition | 5% | CO[C@@H]1[C@H](N(C)C(=O)c2ccccc2)C[C@H]2O[C@]1(C)n1c3ccccc3c3c4c(c5c6ccccc6n2c5c31)C(=O)NC4 |
| binding, competition with immobilised ligand | 1 µM | remaining binding | 100% | Cc1ccc(NC(=O)c2ccnc(C(F)(F)F)c2)cc1-c1cc(OCCO)nc(N2CCOCC2)c1 |
